What was measured:
Hepatocyte [1] = assay: Cytotoxicity against human hepatocytes up to 25 uM by lactate dehydrogenase assay; type: cell-based
Hepatocyte [2] = assay: Induction of CYP2B6 mRNA expression in human hepatocytes assessed as bupropion hydroxylation up to 25 uM by LC-MS/MS analysis; type: ADME, cell-based
Method in brief: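 Freshly isolated primary human hepatocytes from three donors were dosed once daily for 3 consecutive days at 0.2, 1, 5 and 25 µM, with 0.1% DMSO as vehicle control and phenobarbital 1000 µM as the CYP2B6 inducer control. Microsomes were then incubated with 250 µM bupropion at 0.02 mg/ml protein, and metabolite formed was measured by LC-MS/MS. Fold induction is relative to DMSO.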

[3] = Drug metabolism in human assessed as parent compound level in urine at 50 mg, po after up to 168 hrs by LC-MS/MS analysis; type: ADME, organism-based; settings: in vivo
Method in brief: (§1)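 Single 50-mg oral solution dose of [14C]saxagliptin (91.5 µCi) given to healthy male subjects after a 10-h fast. Urine collected as 0–12 h and 12–24 h pools, then in 24-h intervals to 168 h. Saxagliptin and M2 measured by validated positive-ESI LC-MS/MS with MRM; urine standard curves 25–5000 ng/ml for saxagliptin and 50–10,000 ng/ml for M2.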

[4] = Drug metabolism in human liver microsomes assessed as compound turnover at 10 uM after 1 hr by LC-MS/MS analysis in presence of NADPH; type: ADME; settings: read-out: Drug metabolism
Method in brief: (§2)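 Pooled HLM at 1 mg/ml protein, incubated with 10 µM [14C]saxagliptin and 1 mM NADPH in 100 mM phosphate buffer pH 7.4 at 37°C for 60 min. Quenched with ice-cold acetonitrile; supernatant analysed by LC-MS/MS and off-line radioanalysis.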

Cytochrome P450 3A4 [5] = target: T1, Cytochrome P450 3A4 (Homo sapiens, UniProt P08684); assay: Drug metabolism assessed as human CYP3A4-mediated 5-hydroxy saxagliptin formation at 10 uM after 30 mins by LC-MS/MS analysis; type: ADME; settings: recombinant enzyme, 0.5 h
T1 sequence (P08684 whole entry): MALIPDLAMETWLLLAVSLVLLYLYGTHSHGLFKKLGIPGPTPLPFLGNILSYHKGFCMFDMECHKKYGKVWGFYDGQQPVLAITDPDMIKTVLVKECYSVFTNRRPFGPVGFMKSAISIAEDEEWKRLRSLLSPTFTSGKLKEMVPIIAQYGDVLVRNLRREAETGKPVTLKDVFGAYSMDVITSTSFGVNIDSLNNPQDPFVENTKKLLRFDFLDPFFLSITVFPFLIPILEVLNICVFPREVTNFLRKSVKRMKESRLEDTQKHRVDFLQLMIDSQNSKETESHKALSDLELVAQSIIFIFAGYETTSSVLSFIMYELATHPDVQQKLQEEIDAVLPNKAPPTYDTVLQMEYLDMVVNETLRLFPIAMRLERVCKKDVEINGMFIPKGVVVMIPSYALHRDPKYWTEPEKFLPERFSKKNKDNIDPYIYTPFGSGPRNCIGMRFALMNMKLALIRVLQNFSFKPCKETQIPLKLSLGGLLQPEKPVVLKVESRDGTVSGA

Liver microsome [6] = assay: Drug metabolism in human liver microsomes assessed as formation of 5-hydroxy saxagliptin Michaelis-Menten kinetic analysis; type: ADME
Method in brief: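 M2 formation kinetics measured in triplicate at twelve saxagliptin concentrations from 1 to 800 µM. Enzyme source was pooled HLM (0.25 mg/ml, 30 min, 37°C) or expressed CYP3A4 or CYP3A5 (10 pmol/ml, 10 min). Incubations contained 1 mM NADPH and 2 mM MgCl2 in phosphate buffer pH 7.4.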

Cytochrome P450 2A6 = target: T2, Cytochrome P450 2A6 (Homo sapiens, UniProt P11509); assay: Inhibition of CYP2A6 in human liver microsomes assessed as coumarin 7-hydroxylation after 3 mins by LC-MS/MS analysis in presence of NADPH; type: ADME
T2 sequence (P11509 whole entry): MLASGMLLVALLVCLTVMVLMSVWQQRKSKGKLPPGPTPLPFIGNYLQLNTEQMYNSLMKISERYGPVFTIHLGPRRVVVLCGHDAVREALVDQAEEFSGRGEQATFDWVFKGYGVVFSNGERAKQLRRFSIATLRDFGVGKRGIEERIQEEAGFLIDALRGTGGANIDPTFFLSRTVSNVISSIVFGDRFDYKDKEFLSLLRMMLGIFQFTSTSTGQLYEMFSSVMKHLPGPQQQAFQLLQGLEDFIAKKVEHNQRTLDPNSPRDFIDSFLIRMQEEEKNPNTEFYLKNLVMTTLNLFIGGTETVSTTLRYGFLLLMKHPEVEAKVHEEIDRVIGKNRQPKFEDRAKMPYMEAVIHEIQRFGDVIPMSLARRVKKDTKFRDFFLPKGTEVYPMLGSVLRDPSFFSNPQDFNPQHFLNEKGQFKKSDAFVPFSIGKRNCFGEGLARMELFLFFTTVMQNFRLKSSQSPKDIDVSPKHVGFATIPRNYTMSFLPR

Cytochrome P450 3A4 [7] = target: T1, Cytochrome P450 3A4; assay: Inhibition of CYP3A4 in human liver microsomes assessed as midazolam 1'-hydroxylation after 3 mins by LC-MS/MS analysis; type: ADME
Cytochrome P450 3A4 [8] = target: T1, Cytochrome P450 3A4; assay: Inhibition of CYP3A4 in human liver microsomes assessed as testosterone 6beta-hydroxylation after 3 mins by LC-MS/MS analysis in presence of NADPH; type: ADME
Cytochrome P450 1A2 = target: T3, Cytochrome P450 1A2 (Homo sapiens, UniProt P05177); assay: Inhibition of CYP1A2 in human liver microsomes assessed as phenacetin O-deethylation preincubated for 15 mins by LC-MS/MS analysis in presence of NADPH; type: ADME
T3 sequence (P05177 whole entry): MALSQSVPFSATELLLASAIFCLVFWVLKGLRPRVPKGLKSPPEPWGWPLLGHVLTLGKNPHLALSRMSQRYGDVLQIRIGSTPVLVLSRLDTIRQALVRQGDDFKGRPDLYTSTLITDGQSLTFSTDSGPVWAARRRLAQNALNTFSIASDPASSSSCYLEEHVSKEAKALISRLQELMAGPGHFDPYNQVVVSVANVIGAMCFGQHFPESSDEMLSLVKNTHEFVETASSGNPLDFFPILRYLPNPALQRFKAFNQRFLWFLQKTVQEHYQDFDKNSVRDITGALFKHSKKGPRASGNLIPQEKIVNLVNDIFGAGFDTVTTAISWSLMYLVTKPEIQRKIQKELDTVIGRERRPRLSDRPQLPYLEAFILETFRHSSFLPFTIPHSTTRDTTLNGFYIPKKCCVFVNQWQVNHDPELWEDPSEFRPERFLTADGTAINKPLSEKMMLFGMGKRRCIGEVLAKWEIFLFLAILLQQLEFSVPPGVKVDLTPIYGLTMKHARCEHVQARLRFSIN

Cytochrome P450 3A4 [9] = target: T1, Cytochrome P450 3A4; assay: Inhibition of CYP3A4 in human liver microsomes assessed as midazolam 1'-hydroxylation preincubated for 15 mins by LC-MS/MS analysis; type: ADME
Cytochrome P450 3A4 [10] = target: T1, Cytochrome P450 3A4; assay: Inhibition of CYP3A4 in human liver microsomes assessed as testosterone 6beta-hydroxylation preincubated for 15 mins by LC-MS/MS analysis in presence of NADPH; type: ADME
Hepatocyte [11] = assay: Induction of CYP1A2 mRNA expression in human hepatocytes assessed as phenacetin O-deethylation up to 100 uM by LC-MS/MS analysis; type: ADME, cell-based
Method in brief: (§3)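 Primary hepatocytes from three donors treated once daily for 3 days: saxagliptin 0.2–25 µM, M2 0.2–100 µM, 0.1% DMSO as vehicle. Microsomal activity assayed by LC-MS/MS: phenacetin 100 µM with 0.02 mg/ml protein (CYP1A2), bupropion 250 µM with 0.02 mg/ml (CYP2B6), testosterone 200 µM with 0.01 mg/ml (CYP3A4). mRNA measured by TaqMan qPCR as 2^ΔCT relative to endogenous control and DMSO.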

Hepatocyte [12] = assay: Induction of CYP2B6 mRNA expression in human hepatocytes assessed as bupropion hydroxylation up to 100 uM by LC-MS/MS analysis; type: ADME, cell-based; method in brief: as §3
Hepatocyte [13] = assay: Induction of CYP3A4 mRNA expression in human hepatocytes assessed as testosterone 6beta-hydroxylation up to 100 uM by LC-MS/MS analysis; type: ADME, cell-based; method in brief: as §3
[14] = Drug level in human urine treated with 50 mg, po of [14C]saxagliptin up to 168 hrs by LC-MS/MS analysis; type: ADME, organism-based; settings: in vivo; method in brief: as §1
Liver microsome [15] = assay: Drug level in human liver microsomes treated with 10 uM of [14C]saxagliptin after 1 hr by LC-MS/MS analysis in presence of NADPH; type: ADME; method in brief: as §2

Activity (Hepatocyte [2]) | Drug metabolism [3] | metabolised at 1 h, 10 µM [4] | Drug metabolism (Cytochrome P450 3A4 [5]) | Km (Liver microsome [6]) | Vmax (Liver microsome [6]) | IC50 (Cytochrome P450 2A6) | IC50 (Cytochrome P450 3A4 [7]) | IC50 (Cytochrome P450 3A4 [8]) | IC50 (Cytochrome P450 1A2) | IC50 (Cytochrome P450 3A4 [9]) | IC50 (Cytochrome P450 3A4 [10]) | Activity (Hepatocyte [11]) | Activity (Hepatocyte [12]) | Activity (Hepatocyte [13]) | Drug metabolism [14] | Drug metabolism (Liver microsome [15]) | SMILES | Activity (Hepatocyte [1])
Not Active | metabolite_detected | 32% | metabolite_detected | 94.8 µM | 496 pmol/min |  |  |  |  |  |  |  |  |  |  |  | N#C[C@@H]1C[C@@H]2C[C@@H]2N1C(=O)[C@@H](N)C12CC3CC(CC(O)(C3)C1)C2 [SAXAGLIPTIN ANHYDROUS] | Non-toxic
 |  |  |  |  |  | > 200 µM | > 200 µM | > 200 µM | > 200 µM | > 200 µM | > 200 µM | Not Active | Not Active | Not Active | metabolite_detected | metabolite_detected | N#C[C@@H]1C[C@@H]2C[C@@H]2N1C(=O)[C@@H](N)C12CC3CC(O)(CC(O)(C3)C1)C2 | 
